{"source": "ChEMBL document CHEMBL1154414", "about": "“In vitro and in vivo activities of T-705 against arenavirus and bunyavirus infections” (Antimicrob Agents Chemother, 2007)", "key": {"[1]": {"system": "Punta Toro virus", "experiment": "Antiviral activity against 500 PFU Punta Toro virus Adames infected C57BL/6 mouse assessed as inhibition of liver damage at 200 mg/kg, po twice daily administered 4 hrs before viral challenge measured on day 4 of viral infection", "assay_type": "functional, organism-based", "set-up": "dose 200 mg/kg", "how_it_was_run": "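Mice were infected with PTV subcutaneously and dosed by oral gavage twice daily (0.4% CMC vehicle). Five animals per group (10 placebo) were sacrificed on day 3 or 4. Livers were scored 0–4 for hepatic icterus, where 0 is normal and 4 is maximal yellow coloration.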"}, "[2]": {"system": "Pichinde virus", "experiment": "Antiviral activity against Pichinde virus An 4763 infected Syrian golden hamster assessed as mean serum ALT levels at 60 mg/kg, po twice daily for 7 days administered 4 hrs before viral-challenge measured on day 7 of viral infection", "assay_type": "functional"}, "[3]": {"system": "La Crosse virus", "experiment": "Antiviral activity against La Crosse virus assessed as reduction of 1 log10 unit viral titer yields after 3 to 5 days", "assay_type": "functional"}, "[4]": {"system": "Pichinde virus", "experiment": "Antiviral activity against Pichinde virus An 4763 infected Syrian golden hamster assessed as mean viral titer per 0.1 g of liver at 15 mg/kg, po twice daily for 7 days administered 4 hrs before viral-challenge measured on day 7 of viral infection", "assay_type": "functional"}, "[5]": {"system": "Pichinde virus", "experiment": "Antiviral activity against Pichinde virus An 4763 infected Syrian golden hamster assessed as mean day of death at 60 mg/kg, po twice daily for 7 days administered 4 hrs before viral-challenge", "assay_type": "functional"}, "[6]": {"system": "Pichinde virus", "experiment": "Antiviral activity against Pichinde virus An 4763 infected Syrian golden hamster assessed as animals with detectable virus level in liver at 15 mg/kg, po twice daily for 7 days administered 4 hrs before viral-challenge measured on day 7 of viral infection", "assay_type": "functional"}, "[7]": {"system": "Punta Toro virus", "experiment": "Antiviral activity against 500 PFU Punta Toro virus Adames infected C57BL/6 mouse assessed as mean serum ALT levels at 200 mg/kg, po twice daily administered 4 hrs before viral challenge measured on day 4 of viral infection", "assay_type": "functional", "how_it_was_run": "(§1)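 Subcutaneous PTV infection was followed by oral gavage twice daily with drug suspended in 0.4% CMC. Serum was collected from 5 sacrificed mice per group (10 placebo) on day 3 or 4. ALT activity was measured by kinetic assay, and sham-infected mice set the baselines.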"}, "[8]": {"system": "Punta Toro virus", "experiment": "Antiviral activity against 500 PFU Punta Toro virus Adames infected C57BL/6 mouse assessed as mean viral titer per 0.1 g of liver at 50 mg/kg, po administered 4 hrs before viral challenge measured on day 4 of viral infection", "assay_type": "functional", "how_it_was_run": "(§2)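 Mice were infected subcutaneously with PTV and dosed by oral gavage twice daily; 5 per group (10 placebo) were killed on day 3 or 4. Liver homogenate or serum was serially diluted onto triplicate LLC-MK2 monolayers, and CPE was read 6–8 days later. 50% endpoints gave log10 CCID50 per 0.1 g liver or 0.1 ml serum. Detection range was 2.8–9.5; undetectable samples were assigned <2.8.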"}, "[9]": {"system": "Enterovirus C", "experiment": "Antiviral activity against Poliovirus", "assay_type": "functional, organism-based"}, "[10]": {"system": "Punta Toro virus", "experiment": "Antiviral activity against 500 PFU Punta Toro virus Adames infected C57BL/6 mouse assessed as animals with detectable virus level in serum at 50 mg/kg, po twice daily administered 4 hrs before viral challenge measured on day 4 of viral infection", "assay_type": "functional", "how_it_was_run": "(§3)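 T-705 was suspended in 0.4% carboxymethylcellulose and given by oral gavage twice daily. Mice were infected subcutaneously with PTV. Five mice per group (10 placebo) were sacrificed on day 3 or 4. Liver homogenate or serum was serially diluted onto triplicate LLC-MK2 monolayers, and CPE was read at 6–8 days. The detection limit was 2.8 log10 CCID50 per 0.1 g liver or 0.1 ml serum.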"}, "[11]": {"system": "Punta Toro virus", "experiment": "Antiviral activity against Punta Toro virus Adames infected Syrian golden hamster assessed as inhibition of liver damage at 60 mg/kg, po twice daily administered 4 hrs before viral challenge measured on day 4 of viral infection", "assay_type": "functional, organism-based", "set-up": "dose 60 mg/kg"}, "[12]": {"system": "Punta Toro virus", "experiment": "Antiviral activity against 500 PFU Punta Toro virus Adames infected C57BL/6 mouse assessed as animals with detectable virus level in liver at 75 mg/kg, po twice daily administered 4 hrs before viral challenge measured on day 4 of viral infection", "assay_type": "functional", "how_it_was_run": "as §3"}, "[13]": {"system": "Punta Toro virus", "experiment": "Antiviral activity against 500 PFU Punta Toro virus Adames infected C57BL/6 mouse assessed as mean viral titer per 0.1 mL of serum at 30 mg/kg, po twice daily administered 4 hrs before viral challenge measured on day 3 of viral infection", "assay_type": "functional", "how_it_was_run": "as §2"}, "[14]": {"system": "Punta Toro virus", "experiment": "Antiviral activity against 500 PFU Punta Toro virus Adames infected C57BL/6 mouse assessed as animals with detectable virus level in liver at 200 mg/kg, po twice daily administered 4 hrs before viral challenge measured on day 4 of viral infection", "assay_type": "functional", "how_it_was_run": "as §3"}, "[15]": {"system": "Punta Toro virus", "experiment": "Antiviral activity against 500 PFU Punta Toro virus Adames infected C57BL/6 mouse assessed as mean day of death at 30 mg/kg, po twice daily for 5 days administered 4 hrs before viral challenge", "assay_type": "functional", "how_it_was_run": "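Groups of 15 mice (25–30 placebo) were inoculated subcutaneously with PTV. Drug in 0.4% carboxymethylcellulose was given by oral gavage twice daily.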"}, "[16]": {"system": "Pichinde virus", "experiment": "Antiviral activity against Pichinde virus An 4763 infected Syrian golden hamster assessed as […] survival administered po twice daily for 7 days administered 4 hrs before viral-challenge", "assay_type": "functional, organism-based"}, "[17]": {"system": "Pichinde virus", "experiment": "Antiviral activity against Pichinde virus An 4763 infected Syrian golden hamster assessed as mean viral titer per 0.1 g of liver at 60 mg/kg, po twice daily for 7 days administered 4 hrs before viral-challenge measured on day 7 of viral infection", "assay_type": "functional"}, "[18]": {"system": "Punta Toro virus", "experiment": "Antiviral activity against 500 PFU Punta Toro virus Adames infected C57BL/6 mouse assessed as mean serum ALT levels at 100 mg/kg, po twice daily administered 4 hrs before viral challenge measured on day 4 of viral infection", "assay_type": "functional", "how_it_was_run": "as §1"}, "[19]": {"system": "Punta Toro virus", "experiment": "Antiviral activity against 500 PFU Punta Toro virus Adames infected C57BL/6 mouse assessed as mean serum ALT levels at 50 mg/kg, po twice daily administered 4 hrs before viral challenge measured on day 4 of viral infection", "assay_type": "functional", "how_it_was_run": "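C57BL/6 mice received subcutaneous PTV, then oral gavage twice daily for 5–7 days. T-705 was given in 0.4% CMC and ribavirin in saline. Five mice per group (10 placebo) were killed on day 3 or 4, and serum was collected. ALT activity was measured by kinetic assay. Three sham-infected mice set baselines.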"}, "[20]": {"system": "Punta Toro virus", "experiment": "Antiviral activity against 500 PFU Punta Toro virus Adames infected C57BL/6 mouse assessed as animals with detectable virus level in serum at 100 mg/kg, po twice daily administered 4 hrs before viral challenge measured on day 4 of viral infection", "assay_type": "functional", "how_it_was_run": "as §3"}, "[21]": {"system": "Punta Toro virus", "experiment": "Antiviral activity against 500 PFU Punta Toro virus Adames infected C57BL/6 mouse assessed as animals with detectable virus level in liver at 10 mg/kg, po twice daily administered 4 hrs before viral challenge measured on day 3 of viral infection", "assay_type": "functional", "how_it_was_run": "as §3"}, "[22]": {"system": "Sandfly fever Naples virus", "experiment": "Antiviral activity against Sandfly fever Naples virus assessed as reduction of 1 log10 unit viral titer yields after 3 to 5 days", "assay_type": "functional"}, "[23]": {"system": "Pichinde virus", "experiment": "Antiviral activity against Pichinde virus An 4763 infected Syrian golden hamster assessed as mean viral titer per 0.1 mL of serum at 60 mg/kg, po twice daily for 7 days administered 4 hrs before viral-challenge measured on day 7 of viral infection", "assay_type": "functional"}, "[24]": {"system": "Pichinde virus", "experiment": "Antiviral activity against Pichinde virus An 4763 infected Syrian golden hamster assessed as survival at 20 mg/kg, po twice daily for 7 days administered 72 hrs post viral-challenge", "assay_type": "functional"}, "[25]": {"system": "Pichinde virus", "experiment": "Antiviral activity against Pichinde virus An 4763 infected Syrian golden hamster assessed as survival at 50 mg/kg, po twice daily for 7 days administered 24 hrs post viral-challenge", "assay_type": "functional, organism-based", "set-up": "dose 50 mg/kg"}}, "note": "Activity calls are given as the source filed them. No cut-off for these calls is given here."}
{"smiles": "NC(=O)c1nc(F)cnc1O", "note": "[FAVIPIRAVIR]", "values": [{"measurement": "Activity", "setting": "[1]", "result": "Active"}, {"measurement": "Activity", "setting": "[2]", "result": 23, "unit": "IU/L"}, {"measurement": "EC90", "setting": "[3]", "result": 7, "unit": "µM"}, {"measurement": "log10CCID50", "setting": "[4]", "result": 7.7}, {"measurement": "Activity", "setting": "[5]", "result": 22, "unit": "days"}, {"measurement": "Activity", "setting": "[6]", "result": 100, "unit": "%"}, {"measurement": "Activity", "setting": "[7]", "result": 37, "unit": "IU/L"}, {"measurement": "log10CCID50", "setting": "[8]", "result": "<2.8"}, {"measurement": "EC50", "setting": "[9]", "result": 31, "unit": "µM"}, {"measurement": "Activity", "setting": "[10]", "result": 10, "unit": "%"}, {"measurement": "Activity", "setting": "[11]", "result": "Active"}, {"measurement": "Activity", "setting": "[12]", "result": 0, "unit": "%"}, {"measurement": "log10CCID50", "setting": "[13]", "result": "<5.2"}, {"measurement": "Activity", "setting": "[14]", "result": 0, "unit": "%"}, {"measurement": "Activity", "setting": "[15]", "result": ">21", "unit": "days"}, {"measurement": "Activity", "setting": "[16]", "result": "Dose-dependent effect"}, {"measurement": "log10CCID50", "setting": "[17]", "result": "<2.8"}, {"measurement": "Activity", "setting": "[18]", "result": 33, "unit": "IU/L"}, {"measurement": "Activity", "setting": "[19]", "result": 41, "unit": "IU/L"}, {"measurement": "Activity", "setting": "[20]", "result": 0, "unit": "%"}, {"measurement": "Activity", "setting": "[21]", "result": 0, "unit": "%"}, {"measurement": "EC90", "setting": "[22]", "result": 3, "unit": "µM"}, {"measurement": "log10CCID50", "setting": "[23]", "result": "<2.8"}]}
{"smiles": "NC(=O)c1ncn([C@@H]2O[C@H](CO)[C@@H](O)[C@H]2O)n1", "note": "[RIBAVIRIN]", "values": [{"measurement": "Efficacy", "setting": "[24]", "result": 60, "unit": "%"}, {"measurement": "Activity", "setting": "[25]", "result": "Active"}]}
